Assay results from different studies.
Effect on: cell growth or viability

Nc1ccc(/C=C/C(=O)N2CCc3c(oc4c(-c5ccc(F)cc5)cc(-c5cnc(C(=O)N6CCC(F)(F)CC6)nc5)cc34)C2)cn1  IC50 (U2OS; CCK-8; 72 h): 950 nM
COc1cc2ncnc(Nc3ccc4c(c3)/C(=C/c3ccccc3)C(=O)N4C)c2cc1OC  IC50 (H22; MTT): 15100 nM
CN1CCC(NC(=O)c2ccc(-c3cc(-c4ccsc4)c4oc5c(c4c3)CCN(C(=O)/C=C/c3ccc(N)nc3)C5)nn2)C(F)(F)C1 (stereo not drawn)  IC50 (U2OS; CCK-8; 72 h): 1200 nM
COc1cc2c3c(n(CCCNC(C)C)c(=O)c2cc1OC)-c1nc2c(cc1C3=O)OCO2  IC50 (L-363; MTS; 72 h): 126 nM
C=CC(=O)N1CCN(c2nc(=O)n(-c3c(C)ccnc3C(C)C)c3nc(-c4c(O)cccc4F)c(F)cc23)[C@@H](C)C1  IC50 (NCI-H1792; ATP luminescence): > 1000 nM
COc1cc2c3c(n(CCCN4CCOCC4)c(=O)c2cc1OC)-c1nc2c(cc1C3=O)OCO2  IC50 (L-363; MTS; 72 h): 342 nM
C=CC(=O)NC1CCN(c2ncc3ncnc(Nc4ccc(Oc5ccc6c(c5)ncn6C)c(C)c4)c3n2)CC1  IC50 (SNU-216): 18.2 nM
COc1cc2ncnc(Nc3ccc4c(c3)/C(=C/c3ccccc3)C(=O)N4)c2cc1OC  IC50 (H22; MTT): > 50000 nM
COc1cc2c3c(n(CCCn4ccnc4)c(=O)c2cc1OC)-c1nc2c(cc1C3=O)OCO2  IC50 (L-363; MTS; 72 h): 232 nM
Cc1nc(NC(=O)N2CCC[C@H]2C(N)=O)sc1-c1ccnc(C(C)(C)C(F)(F)F)c1  IC50 (H22; MTT): 25400 nM
CN1CCC(NC(=O)c2ccc(-c3cc(C4CC4)c4oc5c(c4c3)CCN(C(=O)/C=C/c3ccc(N)nc3)C5)nn2)C(F)(F)C1 (stereo not drawn)  IC50 (U2OS; CCK-8; 72 h): 3490 nM
Cc1nc(Nc2ccc3c(c2)/C(=C/c2ccccc2C)C(=O)N3)c2ccccc2n1  IC50 (H22; MTT): 9920 nM
O=C(C=Cc1ccccc1)Nc1cc(-c2ccnc(N3CCOCC3)c2)ccn1  IC50 (HeLa; MTT; 72 h): 402 nM
Cc1nc(Nc2ccc3c(c2)C(C)(C)C(=O)N3)c2ccccc2n1  IC50 (H22; MTT): > 50000 nM
CCN1[C@@H](C(=O)NC23CCC(C(=O)O)(CC2)CC3)[C@H](c2cccc(Cl)c2F)[C@]2(C(=O)Nc3cc(Cl)ccc32)C12CCCCC2  IC50 (U2OS; resazurin; 72 h): > 1000 nM
